Bioassay records: PubChem, several laboratories
PKD1 inh = PKD1 (human) kinase inhibition | Q15139 | 200,000 tested, 0.056% active | inhibition, % (no concentration beside the values) | PKD1 kinase fluorescence polarization assay; in the data active = inhibition above about 50%
Mdm2 ligase inh = inhibitors of human Mdm2 E3 ubiquitin ligase; 210,000 tested, 0.11% active; signal enhancement, % at 5 µM; Q00987; AID 1230; cell-based MDM2 ubiquitination luciferase reporter, 2 h; 0 = plate control, 100 = twice control, blank-subtracted;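 active = signal enhancement of 30% or more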;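 also: luminescence tracks abundance of the self-degrading MDM2-luciferase fusion protein; higher signal means inhibition of MDM2 E3 ligase activity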
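system = mammalian cells stably expressing self-ubiquitinating, self-degrading MDM2 E3–luciferase fusion | quantity = 2000 cells per well seeded | incubation = 4 h cell settling then 2 h compound exposure, 37 °C | signal = SteadyLite luminescence, 15 min reagent step | benchmarks = plate control and blank wells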
Arbovirus inh = arbovirus infection inhibition; inhibition, % at 10 µM; 200,000 tested, 0.37% active; AID 1251; arbovirus infection cell-based antiviral screen; in the data active = inhibition above about 30%
m-calpain inh = calpain II (pig) inhibition. purified calpain II, fluorogenic peptide substrate, 30 min. inhibition, % at 16 µM. 220,000 tested, 0.37% active;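 active = inhibition above about 50%, limit read from the data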
ROMK mod = human ROMK K+ channel modulation, primary screen. Tet-inducible ROMK, thallium flux fluorescence; actives lie on both sides. B-score at 10 µM. 130,000 tested, 2% active. AID 1918;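 active = signal ratio slope over the read window, or its plate-corrected B-score, at least 3 SD from the plate mean, either direction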;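 also: B-score of the F/F0 ratio slope over 7 to 12 s after thallium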
Cl transport mod = modulators of human KCC2 chloride dependent transport; 190,000 tested, 2.2% active; B-score of Tl+ flux slope (higher = more flux/activation; lower = inhibition) at 10 µM; KCC2 cells, thallium flux FluoZin-2 fluorescence;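 active = thallium flux slope and its plate-corrected score both differing from the plate sample mean at a set confidence after two filtering rounds, in either direction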;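 also: slope of fluorescence scaled to starting intensity during 10 to 20 s after thallium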
Target sequence (Q9H2X9 whole entry, looked up): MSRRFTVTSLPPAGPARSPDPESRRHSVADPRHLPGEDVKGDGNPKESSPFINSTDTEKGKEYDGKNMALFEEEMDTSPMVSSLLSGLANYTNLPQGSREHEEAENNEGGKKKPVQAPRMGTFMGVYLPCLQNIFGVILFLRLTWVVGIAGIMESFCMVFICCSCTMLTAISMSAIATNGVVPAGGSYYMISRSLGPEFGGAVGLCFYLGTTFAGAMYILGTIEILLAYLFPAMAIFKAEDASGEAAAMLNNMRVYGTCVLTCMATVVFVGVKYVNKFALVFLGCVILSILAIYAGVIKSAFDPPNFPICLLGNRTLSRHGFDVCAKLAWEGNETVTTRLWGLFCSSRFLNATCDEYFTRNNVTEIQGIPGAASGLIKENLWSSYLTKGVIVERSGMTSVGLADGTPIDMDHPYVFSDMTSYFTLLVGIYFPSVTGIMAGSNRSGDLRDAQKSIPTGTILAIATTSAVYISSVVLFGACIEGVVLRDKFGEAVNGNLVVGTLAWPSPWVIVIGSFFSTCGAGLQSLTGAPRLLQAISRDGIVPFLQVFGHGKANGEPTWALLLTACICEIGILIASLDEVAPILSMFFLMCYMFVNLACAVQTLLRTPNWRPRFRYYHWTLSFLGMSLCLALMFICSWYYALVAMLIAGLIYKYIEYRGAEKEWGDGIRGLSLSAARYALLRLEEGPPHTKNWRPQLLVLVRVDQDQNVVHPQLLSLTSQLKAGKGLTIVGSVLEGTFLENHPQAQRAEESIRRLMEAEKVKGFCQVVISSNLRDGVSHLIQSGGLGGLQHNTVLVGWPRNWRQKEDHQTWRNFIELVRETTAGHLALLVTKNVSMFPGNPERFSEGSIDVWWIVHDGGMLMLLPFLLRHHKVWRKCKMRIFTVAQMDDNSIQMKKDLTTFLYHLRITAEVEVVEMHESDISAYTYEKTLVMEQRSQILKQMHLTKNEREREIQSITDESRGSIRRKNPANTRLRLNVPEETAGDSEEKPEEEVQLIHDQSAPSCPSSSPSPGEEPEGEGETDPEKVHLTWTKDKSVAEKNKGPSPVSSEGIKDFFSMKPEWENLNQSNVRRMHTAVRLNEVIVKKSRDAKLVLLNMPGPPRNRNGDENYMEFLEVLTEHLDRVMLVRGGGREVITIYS
KCC2 secondary = KCC2 (human) modulation, secondary assay | shares compounds with Cl transport mod | HEK293-KCC2, thallium flux, FluoZin2 fluorescence; hits give high values | normalised thallium flux (F/F0 slope) at 10 µM | 3,700 tested, 15% active;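 active = thallium flux slope above the same plate's solvent-only control mean plus 3 SD; inconclusive = the two replicate wells disagree; inactive = no significant difference from solvent-only control wells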
KCC2 bumet counter = thallium flux persisting under bumetanide in KCC2 cells, counter-screen secondary assay; normalized thallium flux at 10 µM; AID 1714; 3,700 tested, 49% active; HEK293-KCC2 + bumetanide/ouabain, thallium flux FluoZin2; hits give high values; shares compounds with Cl transport mod;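 active = thallium entry rate above the same plate's blocked-transporter control wells by more than 3 SD; inconclusive = the two repeat wells disagree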;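 also: raw slope of fluorescence over initial fluorescence between 10 and 20 s after thallium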
KCC2 sec2 = confirmation of human KCC2 transport modulators | 3,700 tested, 23% active | AID 1715 | HEK293-KCC2, thallium flux FluoZin2 fluorescence; actives lie on both sides; F/F0 rise rate, 10–20 s post-thallium | shares compounds with Cl transport mod | normalized thallium flux at 10 µM;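 active = thallium flux slope more than 3 SD above or below the plate's solvent-only control mean, mostly below; inconclusive = the two repeat wells disagreed; inactive = no significant shift from solvent-only controls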;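 also: raw slope with 0.1% DMSO as baseline and bumetanide as block control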
HEK counter1 = acts in parental HEK cells, KCC2 counter-screen; HEK293 parental cells, thallium flux FluoZin2, ouabain; baseline-ratio fluorescence slope, 10–20 s after thallium; shares compounds with Cl transport mod; AID 1716; 3,700 tested, 46% active; thallium flux rate (normalised fluorescence) at 10 µM;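 active = thallium flux rate significantly above the same plate's solvent-only control wells, beyond their mean plus 3 SD; inconclusive = the two replicate wells gave conflicting results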
KCC2 ouabain = KCC2 (human) modulation, ouabain retest; shares compounds with Cl transport mod; HEK293-KCC2, thallium flux FluoZin2 fluorescence; bidirectional: low = inhibitor, high = activator; raw Tl+ flux slope (below DMSO = inhibition, above = activation) at 10 µM; 3,700 tested, 48% active;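 active = thallium flux slope beyond 3 SD from same-plate DMSO control mean in most replicates, usually higher, sometimes lower; inconclusive = repeat tests gave conflicting results; inactive = no significant difference from controls in most replicates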;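 also: slope of initial-normalized fluorescence between seconds 10 and 20 after thallium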
HEK293 Tl flux2 = parental HEK flux effect, counter-screen 2; shares compounds with Cl transport mod; HEK293 parental, thallium flux FluoZin-2 fluorescence slope; thallium flux slope at 10 µM; 3,700 tested, 33% active;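 active = thallium flux slope above the same plate's solvent-control mean plus 3 SD in both duplicate wells; inconclusive = duplicate wells that disagreed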;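 also: run without ouabain in cells lacking the KCC2 cotransporter; slope of fluorescence scaled to its starting value between 10 and 20 s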
Numbers without * were called inactive; ? = inconclusive; / = no result given. Sampled rows, rich in hits. Any-hit rate of the full collection: about 3.7%.

SMILES	PKD1 inh	Mdm2 ligase inh	Arbovirus inh	m-calpain inh	ROMK mod	Cl transport mod	KCC2 secondary	KCC2 bumet counter	KCC2 sec2	HEK counter1	KCC2 ouabain	HEK293 Tl flux2
Cc1ccc(C2=NC3(CCCC3)NC2=S)cc1	-1	-3	5	11	-0.76	5.6*	0.011	0.019*	0.03	0.011*	0.024	?
Cc1cc2c(cc1C)-c1nnc(-c3ccc4ccccc4n3)n1C(C)(C)C2	2	-4	4	17	/	-5*	0.0065	0.0052	0.03	0.008	0.019	0.011
CC(C)N1C(=O)S/C(=C/c2ccccc2OCc2ccc(C(=O)O)cc2)C1=O	-1	4	26	-11	-1.6	-4.7*	0.0064	0.0047	0.024*	0.0064	0.014*	0.0088
Cc1cccc(N2CCN(C(=O)Cn3ccc4ccccc4c3=O)CC2)c1C	3	8	0	-7	/	-4.5*	0.007	0.0041	0.023*	0.0069	0.016*	0.0097
CCCCC(=O)Nc1ccc(Br)cn1	-2	-1	-4	0	-0.31	/	/	/	/	/	/	/
O=C(CSc1nccc(=O)[nH]1)c1ccccc1Br	-2	-12	6	29	0.27	0.067	/	/	/	/	/	/
CCOC(=O)CC1C(=O)NCCN1c1nc2ccc(C)cn2c(=O)c1/C=C1\SC(=S)N(CC(C)C)C1=O (stereo unspecified)	/	-78	/	-40	/	-5.2*	0.0035*	0.00041*	0.014*	0.0033*	0.0071*	0.0049*
O=C(CSc1nc2ccc(N3CCOCC3)cc2c(=O)n1CCc1ccccc1)NCC1CCCO1 (stereo unspecified)	6	-10	3	-273	-0.035	6.7*	0.016	0.016*	0.029	0.009*	0.017	0.013*
CCCCCC(=O)Cc1cc(O)cc2c1C(=O)Oc1cc(O)c(C(=O)O)c(CCCCC)c1O2	/	-47	/	27	/	-1.6*	?	0.0046	0.026*	0.008	?	0.011
O=C(NCc1n[nH]c(=S)n1-c1cccc(Cl)c1)c1ccc(S(=O)(=O)N2CCCC2)cc1	1	-11	1	16	/	0.82	/	/	/	/	/	/
CCN(CC)C(=O)C(=O)N/N=C/c1ccc(C(=O)O)cc1	5	-1	-16	7	-0.17	1.4	/	/	/	/	/	/
Cn1c(=O)c2c(nc(NCC3CCCO3)n2Cc2cccc(Br)c2)n(C)c1=O (stereo unspecified)	-3	1	2	-29	/	-7.6*	0.011	0.0064	0.03	0.0071	0.02	?
NC(=S)NNC(=O)c1cccc(Cl)c1	/	-14	/	-4	-0.93	5.6*	?	?	0.032	0.01*	0.019	?
COc1ccc(/C=N/NC(=S)SC)cc1OC	3	-8	0	-9	1.7	38*	?	0.076*	0.063*	0.053*	0.073*	0.055*
CCOC(=O)CN(Cc1sccc1C)C(=O)Nc1ccc(OC)cc1OC	-6	-10	5	-9	-0.39	-0.12	/	/	/	/	/	/
O=C(O)c1ccc(N2CC3CC(C2)c2cccc(=O)n2C3)c(NC(=S)Nc2ccc(Cl)cc2Cl)c1 (stereo unspecified)	0	-9	3	-31	0.089	15*	0.011	0.015*	0.035	?	?	0.013
CCC(C)[C@@H](C(=O)N1CCNCC1)n1cc(CCCN=C(N)N)nn1 (stereo partly specified)	2	/	5	14	/	0.18	/	/	/	/	/	/
O=C(/C=C/c1ccco1)NCC1COc2ccccc2O1 (stereo unspecified)	/	-7	/	3	-0.98	-0.0077	/	/	/	/	/	/
CCCCNC(=O)CC(C(=O)N1CCc2ccccc21)n1ccnc1 (stereo unspecified)	-1	-2	-3	-1	-0.088	0.86	/	/	/	/	/	/
CCCCNC(=S)N/N=C/c1cc(C)ccc1C	4	/	-4	16	0.5	4.3*	?	0.0091*	0.035	0.012*	?	0.014*
CC(=O)c1cccc(NC(=S)NC(=O)c2ccc(C)cc2)c1	9	-17	-20	37	-0.3	7.2*	0.0059	0.013*	0.029	0.011*	?	0.012*
Cc1ccccc1CS(=O)(=O)c1nnc([C@H](CC(C)C)NC(=O)OC(C)(C)C)o1	-5	-9	-1	22	/	-3.2	/	/	/	/	/	/
Cc1ccc(C)c(Cn2nnc3c(=O)[nH]c(C4CCCN(C(=O)C5CCCCC5)C4)nc32)c1 (stereo unspecified)	-6	-11	-35	-75	/	/	/	/	/	/	/	/
CN(C(=O)CSc1nc2cc([N+](=O)[O-])ccc2n1-c1ccc(F)cc1)C1CCS(=O)(=O)C1 (stereo unspecified)	1	8	-12	-3	0.053	4.9*	0.0097	0.023*	0.032	0.014*	?	0.011*
O=C(CSc1nc(N2CCCCC2)nc(N2CCCCC2)n1)Nc1nccs1	2	-17	-1	12	/	0.14	/	/	/	/	/	/
SMILES	PKD1 inh	Mdm2 ligase inh	Arbovirus inh	m-calpain inh	ROMK mod	Cl transport mod	KCC2 secondary	KCC2 bumet counter	KCC2 sec2	HEK counter1	KCC2 ouabain	HEK293 Tl flux2
c1coc(CNc2nc3nonc3nc2NCc2ccco2)c1	-3	/	-9	-20	/	/	?	0.0049	0.028*	0.0073	0.019	0.011
COc1cc(C(=S)N2CCOCC2)ccc1OC(=O)Cc1ccc(F)cc1	4	-7	11	-6	-0.047	-4.8*	0.0089	0.0057	0.028*	0.0074	0.015*	0.011
COCCNC(=S)NNC(=O)c1ccco1	0	-8	-2	-38	-0.43	1.4	/	/	/	/	/	/
CCOC(=O)C1(CCCc2ccccc2)CCN(Cc2cnc(C)s2)CC1	2	-11	4	-24	-1.2	-4.9*	?	0.0056	?	0.0082	0.024	0.0089
CCCCNC(=O)c1onc(CSc2ccccc2)c1C(=O)O	3	-18	11	-26	/	0.22	/	/	/	/	/	/
Cc1ccc(S(=O)(=O)NC(=O)NCCc2ccccc2)cc1	10	/	5	1	1.5	1.3	/	/	/	/	/	/
O=C(c1cc2ccccc2oc1=O)N(Cc1cccc(Br)c1)C1CCS(=O)(=O)C1 (stereo unspecified)	/	6	/	-14	/	-1.2	/	/	/	/	/	/
OCCNc1nc(Nc2ccc(Br)cc2)nc2ccccc12	-8	7	-27	-9	0.04	-0.3	/	/	/	/	/	/
COc1ccc(N/N=C(\C#N)C(N)=O)cc1	3	-4	-12	22	/	-0.17	/	/	/	/	/	/
